# A selection: hits, their analogues and other compounds. The true share with any hit is near 1.7%.
# Efflux pump inh: inhibitors of Candida efflux pumps in yeast, primary screen, S. cerevisiae, Nile Red, multiplex; inhibition, % at 10 µM; S. cerevisiae Candida pump triplex; 0.44% of 330,000 active;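 active = plate passing quality check with inhibition over a set limit, or well fluorescence over plate mean plus 4 SD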;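 also: Nile Red retained in pooled yeast measured as flow cytometry median fluorescence; 0% = buffer negative control and 100% = Enniatin B positive control; higher means more Nile Red kept so more efflux inhibition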
# DSG3 Ab inh: inhibitors of pemphigus antibody binding to DSG3, primary screen, biochemical, bead-based, flow cytometry, scFv-GFP; binding (percent of control), % at 10 µM; AID 588358, 2011; Desmoglein-3 (Homo sapiens), P32926; 0.48% of 310,000 active; DSG3-coupled beads, scFv-anti-DSG3-GFP binding; stronger effect = lower value;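 active = binding more than 3 SD below its plate's average and above zero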;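 also: hits lower antibody fragment binding to DSG3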
# Arrestin-AP2 inh: inhibitors of beta-arrestin/AP2 binding, primary screen, biochemical, GPCR trafficking, flow cytometry | beta-arrestin 1 C-terminal peptide binding to AP2 beta2-adaptin appendage (human) | AID 504490, 2011 | inhibition, % at 10 µM | 0.31% of 340,000 active | FITC-arrestin peptide / GST-AP2 beads; AP2 beta2 appendage carries R879A mutation;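 active = inhibition above a set limit, near 3 SD of compounds lacking own fluorescence, cut at about 54% in these data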;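 also: plate controls were DMSO wells for no effect and 5 µM unlabelled arrestin peptide for full effect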
#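 System: GST-AP2 R879A glutathione beads. Medium: PBS with 0.05% Tween 20 and 0.1% BSA. Also added: FITC-arrestin peptide, 50 nM. Incubation: 12 min plus 1 h, RT. Measured by: high-throughput flow cytometry of beads, ex 488, em 535 nm. Evaluation: percent drop in bead-associated FITC signal.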
# Neddyl block: inhibitors of cullin neddylation, primary screen, biochemical, TR-FRET, uHTS, NAE and Ubc12. NEDD8-conjugating enzyme Ubc12 (Homo sapiens) + NEDD8-activating enzyme E1 regulatory …. inhibition, % at 25 µM. 0.58% of 360,000 active. AID 651699, 2012; in the data active = inhibition above about 36%
# Target sequence (P61081 whole entry, looked up): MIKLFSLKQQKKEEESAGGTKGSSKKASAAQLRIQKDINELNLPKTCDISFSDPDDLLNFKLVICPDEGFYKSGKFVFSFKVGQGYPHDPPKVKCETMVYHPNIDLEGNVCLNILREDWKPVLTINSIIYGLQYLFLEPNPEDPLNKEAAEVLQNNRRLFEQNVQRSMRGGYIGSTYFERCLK
# Target sequence (Q13564 whole entry, looked up): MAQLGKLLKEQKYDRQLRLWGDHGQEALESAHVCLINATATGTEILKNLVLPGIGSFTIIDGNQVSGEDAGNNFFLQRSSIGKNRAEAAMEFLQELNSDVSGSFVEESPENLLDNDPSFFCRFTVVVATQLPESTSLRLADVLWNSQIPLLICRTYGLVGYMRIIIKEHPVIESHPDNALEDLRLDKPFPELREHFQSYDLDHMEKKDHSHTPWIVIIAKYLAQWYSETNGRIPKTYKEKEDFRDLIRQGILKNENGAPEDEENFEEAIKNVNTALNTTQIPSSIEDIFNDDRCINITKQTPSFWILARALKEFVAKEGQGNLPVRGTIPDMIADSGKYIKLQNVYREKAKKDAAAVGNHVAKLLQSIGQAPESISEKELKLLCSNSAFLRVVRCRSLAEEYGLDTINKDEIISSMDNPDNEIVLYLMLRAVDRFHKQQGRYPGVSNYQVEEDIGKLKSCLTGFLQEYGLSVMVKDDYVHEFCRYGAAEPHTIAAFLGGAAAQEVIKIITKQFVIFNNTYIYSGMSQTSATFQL
# Cmpd fluor yeast: compound fluorescence in yeast efflux pump counter-screen | fluorescence ratio to DMSO, % at 10 µM | shares compounds with Efflux pump inh | S. cerevisiae AD/pABC3, flow cytometry | 4% of 1,700 active;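 active = fluorescence ratio to DMSO above its plate's cutoff, the plate mean ratio plus 5 SD, cut at about 210% in these data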;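 also: unstained yeast with no Nile Red so the signal is compound autofluorescence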
# Mdr1 pump inh: inhibitors of Candida albicans Mdr1 efflux, confirmation, flow cytometry, singleplex, Cherry Pick1 set | shares compounds with Efflux pump inh | S. cerevisiae AD/CaMDR1, Nile Red efflux | inhibition, % at 10 µM | 1% of 1,700 active; in the data active = inhibition above about 26%;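 also: 0% = DMSO vehicle and 100% = reference inhibitor; higher means more Nile Red retained so more efflux inhibition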
# CaCdr2 efflux inh: inhibitors of Candida albicans Cdr2 efflux pump, confirmation, S. cerevisiae AD/CaCDR2, flow cytometry, cherry pick 1, singleplex; shares compounds with Efflux pump inh; Nile Red retention; Nile Red retention ratio vs DMSO, % at 10 µM; 4% of 1,700 active; AID 588520, 2011; in the data active = Nile Red retention ratio vs DMSO above about 190%;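 also: higher ratio means more blocking of Cdr2 efflux of the dye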
# CaCdr1 efflux inh: inhibitors of Candida albicans Cdr1 efflux pump, confirmation, S. cerevisiae AD/CaCDR1, flow cytometry, cherry pick 1, singleplex; shares compounds with Efflux pump inh; Nile Red efflux; inhibition, % at 10 µM; 1% of 1,700 active; AID 588522, 2011;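 active = inhibition above the screen-wide mean plus twice its standard deviation, cut at about 32% in these data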
# * = called active by the depositor; nt = no result shown; + = active, no number.
SMILES,Efflux pump inh,DSG3 Ab inh,Arrestin-AP2 inh,Neddyl block,Cmpd fluor yeast,Mdr1 pump inh,CaCdr2 efflux inh,CaCdr1 efflux inh
Oc1c(C(c2ccccn2)N2CCC(Cc3ccccc3)CC2)cc(Cl)c2cccnc12 (centres undefined),53*,nt,nt,nt,98,0,108,0
COc1ccc(/C=C2\SC(c3ccc(C)cc3)=NC2=O)cc1OC,0.8*,162,5,31,109,0,91,0
O=C(c1[nH]c(C(F)(F)F)nc1-c1ccccc1)N1CCN(c2ncc(C(F)(F)F)cc2Cl)CC1,nt,nt,nt,12,nt,nt,nt,nt
Cc1nc2c(-c3ccc(F)cc3)c(C)nn2c(C)c1CCC(=O)N1CCN(c2ccc(F)cc2)CC1,0,105,-10,31,nt,nt,nt,nt
CN(C)c1ccc(/C=N/NC(=O)c2nnn(-c3nonc3N)c2COc2ccc(F)cc2)cc1,0,77*,-3,nt,91,0,114,0
CCN(c1ccccc1)S(=O)(=O)c1ccc(Cl)c(NC(=O)COC(=O)c2ccc[n+]([O-])c2)c1,0,100,-1,3,nt,nt,nt,nt
Cc1ccc(C2NC(=O)c3c(sc4c3CCN(C)C4)N2)s1 (centres undefined),0,104,16,nt,nt,nt,nt,nt
CCOC(=O)Nc1ccc(NC(=O)c2ccccc2F)cc1,0,107,19,7,nt,nt,nt,nt
O=C1/C(=C/c2cccc(Br)c2)SC(=S)N1/N=C/c1cc([N+](=O)[O-])ccc1O,0,100,30,2,97,0,83,0
Cc1ccc(C)c(NC(=O)CCN2CCN(CCO)CC2)c1,0,114,6,3,nt,nt,nt,nt
Cc1cc(C(F)(F)F)nn1CC(=O)NNC(=S)Nc1ccc(F)cc1,0,98,0,6,nt,nt,nt,nt
O=C(c1ccc(S(=O)(=O)Cc2ccccc2F)c([N+](=O)[O-])c1)N1CCCC1,0,99,-7,-33,nt,nt,nt,nt
O=[N+]([O-])c1ccc(COc2ccc(-c3[nH]ncc3-c3ccc(Cl)cc3)c(O)c2)cc1,18*,102,42,2,109,0,112,0
CCN(CC)CCCn1c2c(c(SCC(=O)N3CCc4ccccc43)nc1=O)CCC2,0,98,-2,1,nt,nt,nt,nt
CCOc1ccc(NC(=O)NC2CCCc3ccccc32)cc1 (centres undefined),6.5*,111,14,-8,103,0,109,0
O=C(c1cccs1)c1no[n+]([O-])c1C(=O)c1cccs1,0.9*,107,17,-19,107,2,287*,0
CCOC(=O)C1NN=C(C(=O)c2ccccc2)C1c1ccc(OC)cc1 (centres undefined),1.4*,102,-28,-10,100,0,112,0
CCC(Cc1ccccc1)NC(=O)c1ccc2nc(N3CCOCC3)sc2c1 (centres undefined),2.1*,100,1,0,108,0,104,0
COc1ccc(CNC(=O)/C=C/C(=O)O)cc1OC,5.5*,100,-11,2,101,0,96,0
N#CCCN(C(=O)COC(=O)Cc1c[nH]c2ccccc12)c1ccccc1,0,107,-4,11,nt,nt,nt,nt
O=C1SCCC1NS(=O)(=O)c1ccc([N+](=O)[O-])cc1 (centres undefined),0,105,24,-32,nt,nt,nt,nt
CCc1ccc(CNC(=O)C2Cc3cc(S(=O)(=O)N4CCCC4)ccc3N2C(C)=O)cc1 (centres undefined),0,104,48,-9,nt,nt,nt,nt
Cc1ccc(/C=c2\sc3nc(-c4ccccc4Br)nn3c2=O)o1,0,106,6,0,99,0,109,0
Cc1ccc(-c2cc(-c3ccc4c(c3)OCO4)c(C#N)c(N)n2)o1,0,90,13,28,nt,nt,nt,nt
COc1ccc(Nc2nc(N)c(C(=O)c3ccc(F)cc3)s2)cc1,12*,99,-1,-3,98,0,96,0
SMILES,Efflux pump inh,DSG3 Ab inh,Arrestin-AP2 inh,Neddyl block,Cmpd fluor yeast,Mdr1 pump inh,CaCdr2 efflux inh,CaCdr1 efflux inh
COc1ccc(NC(=O)CSc2nnc(Cc3cccn3C)n2-c2ccc(F)cc2)cc1,0,103,5,4,nt,nt,nt,nt
O=C(CNC(=O)C1COc2ccccc2O1)N/N=C\c1cccc(O)c1 (centres undefined),7.6*,102,23,0,89,0,87,0
CCCCCCCCCCOC(=O)Cn1c(COc2ccc(Cl)cc2)[n+](C)c2ccccc21,3.1*,109,-3,-8,115,0,222*,0
O=C1C(Cc2ccccc2)Nc2ncnc(N3CCN(c4ccccc4)CC3)c2N1Cc1ccccc1 (centres undefined),0,105,25,-3,105,0,87,0
Cc1cc(NC(=O)CCC(=O)N(CCc2ccccc2)C(C(=O)NC2CCCC2)c2ccco2)no1 (centres undefined),0,98,18,-2,nt,nt,nt,nt
CN(C(=O)CSc1nnnn1-c1ccc(O)cc1)C1CCS(=O)(=O)C1 (centres undefined),0,97,9,1,nt,nt,nt,nt
Cn1cc(Cl)c(C(=O)NC(=S)Nc2sc3c(c2C#N)CCCCC3)n1,0,88,-10,-74,nt,nt,nt,nt
CCN(c1ccccc1)S(=O)(=O)c1ccc2c(c1)OCCO2,0,nt,4,-6,nt,nt,nt,nt
O=C(N/N=C/c1cnc2ccccc2n1)c1cccc(F)c1,0,107,-7,-28,nt,nt,nt,nt
CC[n+]1c(/C=C/c2ccc(N(C)C)cc2)ccc2ccccc21,11*,nt,2,-22,+,16,121,9
CC(C)CC(C(=O)OCC(=O)Nc1cccc(Cl)c1)N1C(=O)C2CC=CCC2C1=O (centres undefined),2.7*,nt,6,11,102,0,114,0
CC(=O)Nc1ccc(S(=O)(=O)N2CCN(c3nc4ccccc4n3CC(C)C)CC2)cc1,1.0*,113,33,8,100,0,114,0
CC(C)Cn1c(N)c(C(=O)NCCN2CCOCC2)c2nc3ccccc3nc21,0,95,-6,nt,nt,nt,nt,nt

# Bioassay records as filed in PubChem.
